# Measurements: ChEMBL document CHEMBL4043093, “2-Oxo-3, 4-dihydropyrimido[4, 5-d]pyrimidinyl derivatives as new irreversible pan fibroblast growth factor receptor (FGFR) inhibitors” (Eur J Med Chem, 2017)
# Legend:
# [1] = molecular target: Phosphatidylinositol 4-phosphate 5-kinase type-1 gamma (Homo sapiens) (UniProt O60331); assay: Inhibition of wild-type human partial length PIP5K1C (M1 to T668 residues) expressed in HEK293 cells assessed as residual activity at 1000 nM after 30 mins by Kinomescan method relative to control; type: cell-based
# [2] = molecular target: Cyclin-dependent kinase-like 5 (Homo sapiens) (UniProt O76039); assay: Inhibition of wild-type human partial length CDKL5 (M1 to S337 residues) expressed in HEK293 cells assessed as residual activity at 1000 nM after 30 mins by Kinomescan method relative to control; type: cell-based
# [3] = molecular target: Mitogen-activated protein kinase 1 (Homo sapiens) (UniProt P28482); assay: Inhibition of wild-type human full length ERK2 (M1 to S360 residues) expressed in Escherichia coli BL21 assessed as residual activity at 1000 nM after 30 mins by Kinomescan method relative to control
# Outline: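 Single-concentration screen at 1 µM across a 456-kinase KINOMEscan panel. The read-out is Percent Control for each kinase.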
# [4] = molecular target: Fibroblast growth factor receptor 1 (Homo sapiens, UniProt P11362); assay: Inhibition of human recombinant His-tagged FGFR1 cytoplasmic domain (308 to 731 residues) expressed in baculovirus using Tyr-4 peptide after 1 hr by FRET-based Z'-Lyte assay
# [5] = tested on: Receptor-type tyrosine-protein kinase FLT3 (Homo sapiens), P36888 [D835V]; assay: Inhibition of human partial length FLT3 D835V mutant (V592 to Y969 residues) expressed in Escherichia coli BL21 assessed as residual activity at 1000 nM after 30 mins by Kinomescan method relative to control
# Outline: (§1)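 KINOMEscan binding panel of 456 kinases, with the test compound at a single concentration of 1 µM. Read-out is Percent Control.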
# [6] = molecular target: Calcium/calmodulin-dependent protein kinase kinase 1 (Homo sapiens) (UniProt Q8N5S9); assay: Inhibition of wild-type human partial length CAMKK1 (R65 to E414 residues) expressed in Escherichia coli BL21 assessed as residual activity at 1000 nM after 30 mins by Kinomescan method relative to control
# [7] = molecular target: Calcium/calmodulin-dependent protein kinase type 1 (Homo sapiens) (UniProt Q14012); assay: Inhibition of wild-type human full length CAMK1 (M1 to L370 residues) expressed in Escherichia coli BL21 assessed as residual activity at 1000 nM after 30 mins by Kinomescan method relative to control
# Outline: (§2)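 Single-point screen at a fixed 1 µM, run within a 456-kinase DiscoveRx KINOMEscan panel. Each kinase's read-out is Percent Control, i.e. signal relative to a control without compound. Hits were scored by a Percent Control < 35 cut-off, and an S(35) selectivity score was calculated across the non-mutant kinases.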
# [8] = molecular target: Serine/threonine-protein kinase Chk1 (Homo sapiens) (UniProt O14757); assay: Inhibition of wild-type human partial length CHEK1 (M1 to G289 residues) expressed in Escherichia coli BL21 assessed as residual activity at 1000 nM after 30 mins by Kinomescan method relative to control
# Chain of Serine/threonine-protein kinase Chk1 (Homo sapiens) (O14757 whole entry, the tested form may be a part): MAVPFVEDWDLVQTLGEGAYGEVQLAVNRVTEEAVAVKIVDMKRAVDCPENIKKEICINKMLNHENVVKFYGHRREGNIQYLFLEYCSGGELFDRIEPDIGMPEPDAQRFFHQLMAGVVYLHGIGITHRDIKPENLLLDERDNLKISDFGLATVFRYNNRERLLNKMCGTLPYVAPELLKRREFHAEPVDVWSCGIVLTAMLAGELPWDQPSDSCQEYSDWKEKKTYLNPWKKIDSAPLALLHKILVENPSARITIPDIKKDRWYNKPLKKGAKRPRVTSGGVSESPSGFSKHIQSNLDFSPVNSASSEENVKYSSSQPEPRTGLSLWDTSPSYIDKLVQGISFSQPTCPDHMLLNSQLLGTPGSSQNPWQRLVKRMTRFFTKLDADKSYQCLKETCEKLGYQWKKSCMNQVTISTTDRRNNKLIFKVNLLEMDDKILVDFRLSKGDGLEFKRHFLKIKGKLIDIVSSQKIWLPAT
# [9] = molecular target: Protein kinase C theta type (Homo sapiens) (UniProt Q04759); assay: Inhibition of wild-type human partial length PRKCQ (L350 to S706 residues) expressed in Escherichia coli BL21 assessed as residual activity at 1000 nM after 30 mins by Kinomescan method relative to control
# Chain of Protein kinase C theta type (Homo sapiens) (Q04759 whole entry, looked up, the tested form may be a part): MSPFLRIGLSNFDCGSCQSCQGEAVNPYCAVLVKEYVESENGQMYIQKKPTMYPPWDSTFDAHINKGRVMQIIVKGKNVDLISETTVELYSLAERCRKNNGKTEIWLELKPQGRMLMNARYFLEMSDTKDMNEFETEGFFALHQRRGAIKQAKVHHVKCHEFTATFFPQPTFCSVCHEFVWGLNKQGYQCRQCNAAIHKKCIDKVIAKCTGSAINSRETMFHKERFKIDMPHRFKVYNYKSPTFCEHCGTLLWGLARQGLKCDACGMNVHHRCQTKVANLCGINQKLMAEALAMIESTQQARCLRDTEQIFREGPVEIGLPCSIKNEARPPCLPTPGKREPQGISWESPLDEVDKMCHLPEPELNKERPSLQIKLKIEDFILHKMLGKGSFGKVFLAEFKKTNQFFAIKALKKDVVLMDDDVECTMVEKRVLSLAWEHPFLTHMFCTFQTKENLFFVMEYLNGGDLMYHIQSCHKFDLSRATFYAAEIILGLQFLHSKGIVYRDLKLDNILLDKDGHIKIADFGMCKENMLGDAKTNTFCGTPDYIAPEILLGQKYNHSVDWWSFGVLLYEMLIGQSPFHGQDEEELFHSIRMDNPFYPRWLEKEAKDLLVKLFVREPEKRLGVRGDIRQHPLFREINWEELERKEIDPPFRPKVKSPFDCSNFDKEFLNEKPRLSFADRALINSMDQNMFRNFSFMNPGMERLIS
# [10] = tested on: Epidermal growth factor receptor (Homo sapiens), P00533 [UNDEFINED MUTATION]; assay: Inhibition of human partial length EGFR L747-T751del/Sins mutant expressed in Escherichia coli BL21 assessed as residual activity at 1000 nM after 30 mins by Kinomescan method relative to control; outline: as §1
# Chain of Epidermal growth factor receptor (Homo sapiens), P00533 [UNDEFINED MUTATION] (P00533 whole entry, looked up, stated change not applied, the tested form may be a part): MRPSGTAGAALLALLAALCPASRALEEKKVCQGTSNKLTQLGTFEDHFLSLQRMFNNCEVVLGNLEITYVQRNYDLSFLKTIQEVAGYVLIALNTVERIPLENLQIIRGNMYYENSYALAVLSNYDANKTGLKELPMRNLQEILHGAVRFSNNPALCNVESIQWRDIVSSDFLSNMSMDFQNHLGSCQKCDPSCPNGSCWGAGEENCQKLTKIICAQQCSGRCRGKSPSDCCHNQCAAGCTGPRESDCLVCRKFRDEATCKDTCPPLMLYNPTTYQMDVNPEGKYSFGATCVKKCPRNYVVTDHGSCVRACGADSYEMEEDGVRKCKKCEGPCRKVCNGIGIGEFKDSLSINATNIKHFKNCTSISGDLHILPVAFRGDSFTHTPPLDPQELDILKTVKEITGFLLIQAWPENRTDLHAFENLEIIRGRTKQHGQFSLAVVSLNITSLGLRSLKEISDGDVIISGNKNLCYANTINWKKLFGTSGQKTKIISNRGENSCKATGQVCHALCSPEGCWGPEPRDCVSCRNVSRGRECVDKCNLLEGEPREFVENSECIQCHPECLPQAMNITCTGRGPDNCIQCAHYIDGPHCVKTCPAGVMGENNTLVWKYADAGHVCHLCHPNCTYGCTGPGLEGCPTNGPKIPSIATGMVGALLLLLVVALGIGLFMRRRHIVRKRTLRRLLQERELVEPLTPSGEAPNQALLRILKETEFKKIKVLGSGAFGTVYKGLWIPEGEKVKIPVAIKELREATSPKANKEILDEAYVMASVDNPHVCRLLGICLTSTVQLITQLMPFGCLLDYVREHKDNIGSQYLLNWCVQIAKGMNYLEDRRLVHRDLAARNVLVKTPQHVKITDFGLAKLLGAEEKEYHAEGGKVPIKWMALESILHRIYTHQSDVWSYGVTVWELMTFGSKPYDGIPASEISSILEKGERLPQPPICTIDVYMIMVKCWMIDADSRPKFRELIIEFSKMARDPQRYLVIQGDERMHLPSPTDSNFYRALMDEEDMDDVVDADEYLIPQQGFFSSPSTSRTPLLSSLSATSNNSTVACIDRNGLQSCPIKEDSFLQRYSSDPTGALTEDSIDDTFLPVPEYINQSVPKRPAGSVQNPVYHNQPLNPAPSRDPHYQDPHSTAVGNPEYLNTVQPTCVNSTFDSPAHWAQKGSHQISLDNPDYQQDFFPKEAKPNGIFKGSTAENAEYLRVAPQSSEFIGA
# [11] = molecular target: Interleukin-1 receptor-associated kinase 4 (Homo sapiens) (UniProt Q9NWZ3); assay: Inhibition of wild-type human partial length IRAK4 (M1 to S460 residues) expressed in HEK293 cells assessed as residual activity at 1000 nM after 30 mins by Kinomescan method relative to control; type: cell-based
# [12] = molecular target: Serine/threonine-protein kinase TAO3 (Homo sapiens) (UniProt Q9H2K8); assay: Inhibition of wild-type human partial length TAOK3 (M1 to T316 residues) expressed in HEK293 cells assessed as residual activity at 1000 nM after 30 mins by Kinomescan method relative to control; type: cell-based
# Chain of Serine/threonine-protein kinase TAO3 (Homo sapiens) (Q9H2K8 whole entry, the tested form may be a part): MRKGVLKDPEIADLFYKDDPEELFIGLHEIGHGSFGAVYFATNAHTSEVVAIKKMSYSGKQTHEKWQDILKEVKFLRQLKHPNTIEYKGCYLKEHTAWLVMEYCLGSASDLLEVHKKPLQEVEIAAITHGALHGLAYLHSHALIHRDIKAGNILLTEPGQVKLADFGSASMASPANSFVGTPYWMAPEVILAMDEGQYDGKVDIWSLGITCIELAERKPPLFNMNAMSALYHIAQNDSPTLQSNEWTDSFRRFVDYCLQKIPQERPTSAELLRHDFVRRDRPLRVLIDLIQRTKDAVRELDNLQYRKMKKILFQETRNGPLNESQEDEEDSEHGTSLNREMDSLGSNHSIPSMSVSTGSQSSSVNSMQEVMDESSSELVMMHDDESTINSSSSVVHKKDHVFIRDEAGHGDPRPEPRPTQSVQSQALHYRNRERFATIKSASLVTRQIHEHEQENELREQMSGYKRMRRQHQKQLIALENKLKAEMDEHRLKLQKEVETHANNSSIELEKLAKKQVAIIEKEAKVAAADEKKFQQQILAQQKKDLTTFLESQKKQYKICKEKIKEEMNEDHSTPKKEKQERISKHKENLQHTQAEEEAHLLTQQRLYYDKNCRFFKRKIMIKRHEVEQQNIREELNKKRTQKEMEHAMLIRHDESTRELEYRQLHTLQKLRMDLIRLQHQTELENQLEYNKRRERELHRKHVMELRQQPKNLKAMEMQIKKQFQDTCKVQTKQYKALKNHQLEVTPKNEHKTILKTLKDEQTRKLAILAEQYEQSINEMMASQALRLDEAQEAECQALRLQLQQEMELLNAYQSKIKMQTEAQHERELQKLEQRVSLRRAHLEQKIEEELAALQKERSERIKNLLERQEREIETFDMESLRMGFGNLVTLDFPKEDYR
# [13] = tested on: Tyrosine-protein kinase ABL1 (Homo sapiens), P00519 [T315I]; assay: Inhibition of human phosphorylated ABL1 T315I mutant (S229 to K512 residues) expressed in HEK293 cells assessed as residual activity at 1000 nM after 30 mins by Kinomescan method relative to control; type: cell-based; outline: as §2
# [14] = tested on: Mast/stem cell growth factor receptor Kit (Homo sapiens), P10721 [V559D]; assay: Inhibition of human partial length KIT V559D mutant (Y545 to D952 residues) expressed in Escherichia coli BL21 assessed as residual activity at 1000 nM after 30 mins by Kinomescan method relative to control; outline: as §1
# [15] = molecular target: Epidermal growth factor receptor (Homo sapiens) (UniProt P00533); assay: Inhibition of wild-type human partial length EGFR (R669 to V1011 residues) expressed in Escherichia coli BL21 assessed as residual activity at 1000 nM after 30 mins by Kinomescan method relative to control
# Chain of Epidermal growth factor receptor (Homo sapiens) (P00533 whole entry, the tested form may be a part): as the sequence (P00533 whole entry, looked up, stated change not applied, the tested form may be a part) above
# [16] = molecular target: Mitogen-activated protein kinase kinase kinase 15 (Homo sapiens) (UniProt Q6ZN16); assay: Inhibition of wild-type human partial length MAP3K15 (T625 to L932 residues) expressed in HEK293 cells assessed as residual activity at 1000 nM after 30 mins by Kinomescan method relative to control; type: cell-based
# [17] = molecular target: SRSF protein kinase 2 (Homo sapiens) (UniProt P78362); assay: Inhibition of wild-type human full length SRPK2 (M1 to S686 residues) expressed in Escherichia coli BL21 assessed as residual activity at 1000 nM after 30 mins by Kinomescan method relative to control
# [18] = molecular target: Ribosomal protein S6 kinase alpha-1 (Homo sapiens) (UniProt Q15418); assay: Inhibition of wild-type human partial length N-terminal RSK1 Kinase domain 1 (M1 to E388 residues) expressed in Escherichia coli BL21 assessed as residual activity at 1000 nM after 30 mins by Kinomescan method relative to control
# [19] = molecular target: Serine/threonine-protein kinase ULK3 (Homo sapiens) (UniProt Q6PHR2); assay: Inhibition of wild-type human partial length ULK3 (M1 to Q290 residues) expressed in HEK293 cells assessed as residual activity at 1000 nM after 30 mins by Kinomescan method relative to control; type: cell-based
# Chain of Serine/threonine-protein kinase ULK3 (Homo sapiens) (Q6PHR2 whole entry, the tested form may be a part): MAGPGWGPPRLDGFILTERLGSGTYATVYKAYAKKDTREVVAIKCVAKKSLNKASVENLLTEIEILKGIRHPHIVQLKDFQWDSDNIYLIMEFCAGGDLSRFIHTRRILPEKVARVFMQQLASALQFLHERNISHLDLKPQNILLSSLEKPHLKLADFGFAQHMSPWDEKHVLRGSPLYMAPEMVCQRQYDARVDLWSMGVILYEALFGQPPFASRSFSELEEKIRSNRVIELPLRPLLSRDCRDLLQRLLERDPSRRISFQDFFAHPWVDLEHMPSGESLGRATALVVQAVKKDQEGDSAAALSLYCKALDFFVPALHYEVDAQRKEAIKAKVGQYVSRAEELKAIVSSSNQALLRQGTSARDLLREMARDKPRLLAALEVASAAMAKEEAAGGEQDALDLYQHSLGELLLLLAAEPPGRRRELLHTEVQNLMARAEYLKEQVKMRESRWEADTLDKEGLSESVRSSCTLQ
# [20] = molecular target: Serine/threonine-protein kinase 16 (Homo sapiens) (UniProt O75716); assay: Inhibition of wild-type human partial length STK16 (G11 to I305 residues) expressed in Escherichia coli BL21 assessed as residual activity at 1000 nM after 30 mins by Kinomescan method relative to control
# [21] = tested on: Phosphatidylinositol 4,5-bisphosphate 3-kinase catalytic subunit alpha isoform (Homo sapiens), P42336 [H1047L]; assay: Inhibition of human partial length PIK3CA H1047L mutant (R108 to N1068 residues) expressed in HEK293 cells assessed as residual activity at 1000 nM after 30 mins by Kinomescan method relative to control; type: cell-based; outline: as §1
smiles,measurement,setting,value
COc1cc(OC)c(Cl)c(N2Cc3cnc(Nc4ccc(F)cc4)nc3N(C3CCN(C(=O)/C=C/CN(C)C)CC3)C2=O)c1Cl,Activity,[1],92%
same,Activity,[2],100%
same,Activity,[3],100%
same,IC50,[4],0.99 nM
same,Activity,[5],80%
same,Activity,[6],93%
same,Activity,[7],100%
same,Activity,[8],100%
same,Activity,[9],100%
same,Activity,[10],95%
same,Activity,[11],100%
same,Activity,[12],36%
same,Activity,[13],97%
same,Activity,[14],11%
same,Activity,[15],91%
same,Activity,[16],100%
same,Activity,[17],91%
same,Activity,[18],78%
same,Activity,[19],99%
same,Activity,[20],100%
same,Activity,[21],100%
